Experimental findings from ChEMBL document CHEMBL2040739, “Effect of phosphodiesterase 7 (PDE7) inhibitors in experimental autoimmune encephalomyelitis mice. Discovery of a new chemically diverse family of compounds” (J Med Chem, 2012) are described below.

Data set [1] addresses 3',5'-cyclic-AMP phosphodiesterase 4D (Homo sapiens, UniProt Q08499). As to the kind of experiment: Inhibition of human recombinant PDE4D3 using fluorescein 3',5'-cyclic phosphate after 60 mins by IMAP fluorescence polarization assay. Summed up:
(§1)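 IMAP fluorescence polarization assay. Human recombinant PDE4B2 or PDE4D3 (0.05 U) incubated with 1 nM fluorescein adenosine 3′,5′-cyclic phosphate for 60 min at ambient temperature. Stopped with IMAP binding reagent and left 1 h before reading FP. IC50 from a sigmoidal dose−response fit.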

Data set [2] concerns the target T1, cGMP-inhibited 3',5'-cyclic phosphodiesterase 3A (Homo sapiens, UniProt Q14432). As to the kind of experiment: Inhibition of human recombinant PDE3A-mediated [3H]cAMP hydrolysis at 10 uM after 20 mins by scintillation proximity assay. In short, it runs like this: (§2)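 Scintillation proximity assay with human recombinant full-length enzyme: PDE7A1 or PDE3A at 0.02 unit, or PDE7B at 0.5 unit. Enzyme incubated with 5 nCi [3H]cAMP for 20 min at 30 °C. SPA beads added, shaken 1 h at room temperature, then settled 30 min before counting. Single-point screens at 10 μM run in duplicate. IC50 from a sigmoidal dose−response fit.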
On the technique in general: In a scintillation proximity assay essentially only radioactivity close to the scintillant gives light.

Data set [3] can be described thus: Permeability across after 2 hrs 30 mins by pig brain lipid membrane based PAMPA-BBB assay. To be noted: read-out: permeability. It is filed as ADME. In short, it runs like this:
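PAMPA-BBB assay. Donor wells coated with porcine polar brain lipid in dodecane (20 mg/mL). Compound dissolved in EtOH/PBS pH 7.4; acceptor holds PBS/EtOH 70/30. Sandwich left 2 h 30 min at 25 °C. Concentrations read by UV at 3−5 wavelengths, in three wells and two independent runs. Ten reference drugs included for validation.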
A general note: The PAMPA barrier holds no transporters, so it reflects passive diffusion.

In data set [4] the target is 3',5'-cyclic-AMP phosphodiesterase 7B (Homo sapiens) (UniProt Q9NP56). As to the kind of experiment: Inhibition of human recombinant PDE7B-mediated [3H]cAMP hydrolysis at 10 uM after 20 mins by scintillation proximity assay. In short, it runs like this: as §2
3',5'-cyclic-AMP phosphodiesterase 7B (Homo sapiens), sequence (Q9NP56 whole entry): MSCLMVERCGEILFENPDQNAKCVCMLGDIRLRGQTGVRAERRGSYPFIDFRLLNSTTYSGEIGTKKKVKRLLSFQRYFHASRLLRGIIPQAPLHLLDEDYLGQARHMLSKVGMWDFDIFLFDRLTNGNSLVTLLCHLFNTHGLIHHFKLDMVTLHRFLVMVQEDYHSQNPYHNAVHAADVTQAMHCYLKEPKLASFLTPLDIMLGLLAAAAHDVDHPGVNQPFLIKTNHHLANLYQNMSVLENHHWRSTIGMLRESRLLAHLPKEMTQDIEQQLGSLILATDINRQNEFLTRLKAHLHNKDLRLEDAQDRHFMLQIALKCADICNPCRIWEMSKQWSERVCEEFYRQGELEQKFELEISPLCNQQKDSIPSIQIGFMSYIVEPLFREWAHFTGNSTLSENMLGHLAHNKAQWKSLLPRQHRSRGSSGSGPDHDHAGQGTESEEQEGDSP
The species entered for data set [5] is Homo sapiens. As to the kind of experiment: Selectivity index, ratio of IC50 for human recombinant PDE3A to IC50 for human recombinant PDE7A1.
The target of data set [6] is T1, cGMP-inhibited 3',5'-cyclic phosphodiesterase 3A. As to the kind of experiment: Inhibition of human recombinant PDE3A-mediated [3H]cAMP hydrolysis after 20 mins by scintillation proximity assay. In short, it runs like this: as §2
Data set [7] concerns Mus musculus. As to the kind of experiment: Antiinflammatory activity in C57BL/6J mouse MOG(35 to 55)-induced experimental autoimmune encephalomyelitis model assessed as inhibition of clinical symptoms at 10 mg/kg, ip dosed daily for 16 days starting at day 5 after disease onset measured on day 32 post-immunization. It is filed as functional, organism-based. On the set-up: dose 10 mg/kg.

A short description of data set [8]: Cytotoxicity against rat astrocytes at 5 to 10 uM after 16 hrs by MTT assay. Format: cell-based. The following applies: astrocyte. In short, it runs like this: (§3)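 Primary neonatal rat cortical astrocytes or microglia, after 1 week in culture, exposed to compound for 16 h. MTT at 0.5 mg/mL for 4 h, then solubilized in 10% SDS/0.01 M HCl for 12 h in the dark. Absorbance read at 595 nm. Six replications in three experiments.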
For orientation: Formazan colour is commonly taken as a measure of viable cells.

The target of data set [9] is T2, High affinity 3',5'-cyclic-AMP phosphodiesterase 7A (Mus musculus) (UniProt P70453).
T2 sequence (whole entry): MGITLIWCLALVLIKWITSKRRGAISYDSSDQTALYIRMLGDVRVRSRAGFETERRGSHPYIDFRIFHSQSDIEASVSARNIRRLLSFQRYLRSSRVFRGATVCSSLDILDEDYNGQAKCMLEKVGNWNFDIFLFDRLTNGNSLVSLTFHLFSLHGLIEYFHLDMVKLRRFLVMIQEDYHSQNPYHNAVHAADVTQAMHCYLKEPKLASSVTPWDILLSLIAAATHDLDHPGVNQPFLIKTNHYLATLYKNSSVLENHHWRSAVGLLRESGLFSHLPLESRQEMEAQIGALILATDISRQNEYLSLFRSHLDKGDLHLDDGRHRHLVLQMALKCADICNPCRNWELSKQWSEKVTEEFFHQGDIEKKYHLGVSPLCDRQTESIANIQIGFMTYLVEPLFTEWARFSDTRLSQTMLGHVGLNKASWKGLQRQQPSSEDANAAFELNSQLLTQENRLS
As to the kind of experiment: Inhibition of PDE7A1 in mouse RAW cells assessed as increase in cAMP level at 10 to 30 uM after 60 mins by enzyme immunoassay. Format: cell-based. In short, it runs like this: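 RAW cells seeded at 3 × 10^4 per well and incubated overnight. Compound added for 60 min at 10 or 30 μM. Intracellular cAMP quantified by enzyme immunoassay kit.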

Data set [10] deals with Mus musculus. As to the kind of experiment: Toxicity in C57BL/6J mouse MOG(35 to 55)-induced experimental autoimmune encephalomyelitis model assessed as decrease in body weight at 10 mg/kg, ip dosed daily for 26 days starting at day 5 after disease onset measured on day 42 post-immunization. The following applies: in vivo, 624 h. Set-up: dose 10 mg/kg, route intraperitoneal. Format: organism-based.

Data set [11] relates to Mus musculus. The data set can be described thus: Antiinflammatory activity in C57BL/6J mouse MOG(35 to 55)-induced experimental autoimmune encephalomyelitis model assessed as inhibition of clinical symptoms at 10 mg/kg, ip dosed daily for 26 days starting at day 5 after disease onset measured on day 42 post-immunization. It is filed as functional, organism-based. On the set-up: dose 10 mg/kg.

The target in data set [12] is T3, High affinity 3',5'-cyclic-AMP phosphodiesterase 7A (Homo sapiens, UniProt Q13946). The data set can be described thus: Inhibition of human recombinant PDE7A1-mediated [3H]cAMP hydrolysis after 20 mins by scintillation proximity assay. In short, it runs like this:
as §2

The test system of another data set is Astrocyte. As to the kind of experiment: Antiinflammatory activity in rat astrocytes assessed as inhibition of LPS-induced nitrite production at 5 to 10 uM incubated for 1 hr prior to LPS-challenge measured after 24 hrs by Griess method. It is filed as functional, cell-based. In short, it runs like this:
(§4)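 Glial cells from neonatal rat cerebral cortex; microglia and astrocytes separated by shaking and cultured 1 week. Purity >98% by OX42 and GFAP staining. Microglia kept with 10 ng/mL GM-CSF. Cells given compound for 1 h, then LPS (10 μg/mL) for 24 h. Nitrite in the supernatant measured by Griess reaction at 492/540 nm. Mean ± SD of six replications in three experiments.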

Data set [13] concerns the target T3, High affinity 3',5'-cyclic-AMP phosphodiesterase 7A. The data set can be described thus: Competitive inhibition of human recombinant PDE7A1 using 5 nM to 2 uM cAMP as substrate by Lineweaver-Burk plot analysis. Summed up: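 PDE7A1 scintillation proximity assay with unlabeled cAMP varied from 5 nM to 2 μM, against fixed [3H]cAMP tracer. Two inhibitor concentrations tested, with AMP formation measured. Data analysed by Lineweaver−Burk plots. Triplicate measurements, mean ± SEM.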

The target in data set [14] is 3',5'-cyclic-AMP phosphodiesterase 4B (Homo sapiens, UniProt Q07343). As to the kind of experiment: Inhibition of human recombinant PDE4B2 using fluorescein 3',5'-cyclic phosphate after 60 mins by IMAP fluorescence polarization assay. Summed up: as §1
3',5'-cyclic-AMP phosphodiesterase 4B, sequence (Q07343 whole entry): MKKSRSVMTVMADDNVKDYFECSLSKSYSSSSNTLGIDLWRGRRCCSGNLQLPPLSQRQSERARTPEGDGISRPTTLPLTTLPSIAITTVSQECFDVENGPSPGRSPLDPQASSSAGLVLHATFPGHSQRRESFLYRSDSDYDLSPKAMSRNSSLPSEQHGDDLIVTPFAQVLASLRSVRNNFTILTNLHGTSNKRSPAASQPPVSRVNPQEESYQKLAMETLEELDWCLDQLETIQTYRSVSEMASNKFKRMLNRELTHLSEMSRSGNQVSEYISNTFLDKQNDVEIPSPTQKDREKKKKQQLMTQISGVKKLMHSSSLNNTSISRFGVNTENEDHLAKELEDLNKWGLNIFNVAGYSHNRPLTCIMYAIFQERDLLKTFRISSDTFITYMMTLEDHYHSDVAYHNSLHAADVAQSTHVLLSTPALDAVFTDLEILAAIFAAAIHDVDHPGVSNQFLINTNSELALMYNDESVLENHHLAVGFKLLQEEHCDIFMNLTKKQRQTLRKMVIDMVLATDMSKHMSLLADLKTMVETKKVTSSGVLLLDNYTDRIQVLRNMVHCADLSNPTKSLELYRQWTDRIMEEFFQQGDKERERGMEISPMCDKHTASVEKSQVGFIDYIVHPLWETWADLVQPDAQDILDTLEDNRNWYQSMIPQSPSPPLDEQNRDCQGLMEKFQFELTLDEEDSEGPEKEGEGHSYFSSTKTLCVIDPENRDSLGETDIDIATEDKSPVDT
The target of data set [15] is T3, High affinity 3',5'-cyclic-AMP phosphodiesterase 7A. The data set can be described thus: Inhibition of human recombinant PDE7A1-mediated [3H]cAMP hydrolysis at 10 uM after 20 mins by scintillation proximity assay. Summed up:
as §2

Data set [16] is described as follows: Cytotoxicity against rat microglia cells at 5 to 10 uM after 16 hrs by MTT assay. It is filed as cell-based. Summed up:
as §3

For data set [17], the species on record is Homo sapiens. As to the kind of experiment: Selectivity index, ratio of IC50 for human recombinant PDE7A1 to IC50 for human recombinant PDE3A. Summed up: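 Ratio of IC50 values for PDE7A1 and PDE3A, each obtained by scintillation proximity assay with [3H]cAMP for 20 min at 30 °C.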
A further data set relates to Microglia. The data set can be described thus: Antiinflammatory activity in rat microglia cells assessed as inhibition of LPS-induced nitrite production at 5 to 10 uM incubated for 1 hr prior to LPS-challenge measured after 24 hrs by Griess method. It is filed as functional, cell-based. Summed up:
as §4

Activity calls are given as the source filed them. The calls are words filed in the database; no cut-off is given here.

T3 sequence (Q13946 whole entry): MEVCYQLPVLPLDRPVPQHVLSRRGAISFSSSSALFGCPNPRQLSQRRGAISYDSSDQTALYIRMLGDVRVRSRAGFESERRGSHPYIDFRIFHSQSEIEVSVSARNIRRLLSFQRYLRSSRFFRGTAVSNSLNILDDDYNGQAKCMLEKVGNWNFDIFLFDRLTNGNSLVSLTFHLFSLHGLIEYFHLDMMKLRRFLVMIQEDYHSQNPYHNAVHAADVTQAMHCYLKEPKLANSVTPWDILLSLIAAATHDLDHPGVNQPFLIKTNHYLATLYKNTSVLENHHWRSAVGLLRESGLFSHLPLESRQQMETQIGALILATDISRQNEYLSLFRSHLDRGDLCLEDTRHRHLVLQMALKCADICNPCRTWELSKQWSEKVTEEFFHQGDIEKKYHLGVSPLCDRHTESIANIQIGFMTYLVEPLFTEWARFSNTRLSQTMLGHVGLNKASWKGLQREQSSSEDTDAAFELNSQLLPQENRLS
T1 sequence (Q14432 whole entry): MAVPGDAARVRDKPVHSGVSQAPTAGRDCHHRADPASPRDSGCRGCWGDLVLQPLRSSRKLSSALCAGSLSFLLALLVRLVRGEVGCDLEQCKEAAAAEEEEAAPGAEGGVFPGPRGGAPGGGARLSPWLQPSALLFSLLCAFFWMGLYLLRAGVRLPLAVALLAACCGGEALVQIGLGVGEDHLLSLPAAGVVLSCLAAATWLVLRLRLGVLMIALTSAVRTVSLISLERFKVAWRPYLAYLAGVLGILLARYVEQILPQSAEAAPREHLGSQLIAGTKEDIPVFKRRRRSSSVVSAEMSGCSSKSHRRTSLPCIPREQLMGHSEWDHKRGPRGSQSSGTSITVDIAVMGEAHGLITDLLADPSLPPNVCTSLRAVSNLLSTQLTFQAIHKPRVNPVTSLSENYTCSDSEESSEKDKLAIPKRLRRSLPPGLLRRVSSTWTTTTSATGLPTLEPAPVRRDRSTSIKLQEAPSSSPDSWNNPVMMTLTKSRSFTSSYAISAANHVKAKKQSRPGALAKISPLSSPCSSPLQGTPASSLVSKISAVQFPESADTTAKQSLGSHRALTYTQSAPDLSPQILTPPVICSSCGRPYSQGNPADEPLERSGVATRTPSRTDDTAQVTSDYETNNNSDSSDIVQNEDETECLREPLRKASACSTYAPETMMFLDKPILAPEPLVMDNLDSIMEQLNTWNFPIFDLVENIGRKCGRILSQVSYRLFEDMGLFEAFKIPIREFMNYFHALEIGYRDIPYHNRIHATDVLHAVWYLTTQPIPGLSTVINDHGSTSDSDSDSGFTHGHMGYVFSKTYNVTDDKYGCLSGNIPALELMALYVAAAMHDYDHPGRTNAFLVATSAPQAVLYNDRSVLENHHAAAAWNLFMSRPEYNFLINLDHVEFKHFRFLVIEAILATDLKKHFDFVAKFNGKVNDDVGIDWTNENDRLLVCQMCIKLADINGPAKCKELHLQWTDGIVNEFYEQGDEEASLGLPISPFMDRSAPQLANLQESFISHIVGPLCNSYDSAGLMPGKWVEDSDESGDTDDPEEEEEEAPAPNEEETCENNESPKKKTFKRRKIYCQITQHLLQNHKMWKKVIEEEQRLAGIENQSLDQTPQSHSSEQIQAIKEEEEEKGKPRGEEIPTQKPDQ
3',5'-cyclic-AMP phosphodiesterase 4D, sequence (Q08499 whole entry): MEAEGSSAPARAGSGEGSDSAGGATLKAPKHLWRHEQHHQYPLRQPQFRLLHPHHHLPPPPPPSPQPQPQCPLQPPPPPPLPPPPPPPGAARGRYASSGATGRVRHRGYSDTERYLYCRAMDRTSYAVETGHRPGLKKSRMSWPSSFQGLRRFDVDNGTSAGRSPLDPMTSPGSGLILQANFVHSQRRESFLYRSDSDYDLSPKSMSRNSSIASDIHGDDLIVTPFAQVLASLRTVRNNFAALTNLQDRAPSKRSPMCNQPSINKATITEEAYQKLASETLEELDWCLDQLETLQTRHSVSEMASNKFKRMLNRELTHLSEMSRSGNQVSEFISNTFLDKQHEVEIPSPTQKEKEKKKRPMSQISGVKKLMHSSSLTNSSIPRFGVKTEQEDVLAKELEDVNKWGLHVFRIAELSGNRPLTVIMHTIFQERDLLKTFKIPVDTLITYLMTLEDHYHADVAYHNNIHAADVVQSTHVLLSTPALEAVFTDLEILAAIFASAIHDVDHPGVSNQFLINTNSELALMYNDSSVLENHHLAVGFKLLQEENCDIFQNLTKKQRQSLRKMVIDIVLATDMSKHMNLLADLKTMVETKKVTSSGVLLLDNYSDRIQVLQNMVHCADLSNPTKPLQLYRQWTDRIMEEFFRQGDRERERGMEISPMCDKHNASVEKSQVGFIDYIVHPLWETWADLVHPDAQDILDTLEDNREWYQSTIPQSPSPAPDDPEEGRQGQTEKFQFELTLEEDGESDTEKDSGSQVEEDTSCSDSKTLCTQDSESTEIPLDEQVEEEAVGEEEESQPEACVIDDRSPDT

For the compound `COc1cc(COC(=O)c2ccc(-c3ccccc3)o2)cc(OC)c1OC`, the IC50 in [1] was determined as 66.3 µM; in data set [6] it was 54.6 µM; in data set [12], 5.17 µM; in [14], 12.4 µM. Besides, the inhibition in data set [2] turned out to be 46.1%; in [4], 23.2%; in data set [15], 57.9%. Besides, in data set [3], the Papp at 2.5 h is 8.1 ×10⁻⁶ cm/s. For the same compound, the Ratio IC50 was 10 in the data set listed under Homo sapiens [5] and 0.09 in the data set filed under Homo sapiens [17]. Also, the outcome in the data set with Mus musculus [7], in the data set with Astrocyte and with Microglia was Active. Besides, the Activity entry in data set [8] is given as “Non-toxic”; in the data set with Mus musculus [10] it was “Toxic”; in data set [16], “Non-toxic”. The inhibition result in [9] was “Active”. The result in the data set with Mus musculus [11] was inactive. For the same compound, the Ki in [13] was found to be 5.91 µM.

The term IC50 denotes the concentration that gives 50% inhibition. As a reminder, the inhibition is the share of the control response that was lost under treatment. As usually defined, the Ki is a dissociation constant, usually derived from enzyme kinetics or from competition with a known ligand.
